Rows were chosen to be rich in hits. Some 3.7% of all compounds tested hit in one or more screens of this group.
KCNQ1 pot – potentiators or activators of human KCNQ1 potassium channel | P51787 | CHO-K1 KCNQ1, thallium flux FluxOR fluorescence; hits give high values | B-score at 10 µM | actives 0.35% (n = 310,000) | AID 2648;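 active = fluorescence ratio B-score, a plate-corrected score, at least three library SD, with initial intensity B-score within 5 SD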
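System: CHO-K1 cells stably expressing KCNQ1 / Medium: assay buffer for compound exposure, DMSO matched across wells / Reagent: thallium- and potassium-containing depolarizing buffer / Compound: one concentration, matched DMSO / Incubation: 20 min compound pretreatment at room temperature / Measured by: kinetic FluxOR fluorescence, 10 s baseline plus 110 s post-stimulus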
KCNK3 inh – human KCNK3 channel inhibition, primary screen | actives 0.84% (n = 340,000) | CHO-KCNK3 thallium flux, FluxOR fluorescence; hits give low values | O14649 | AID 602410 | B-score at 10 µM;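 active = B-score under library mean minus 4 SD, starting fluorescence ratio at most library mean plus 5 SD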;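 note: more negative B-score means stronger inhibition of thallium flux through KCNK3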
Kir21 inh – blocks the mouse Kir2.1 inward-rectifier potassium channel; P35561; HEK293-Kir2.1, FluxOR thallium flux fluorescence; hits give low values; B-score at 10 µM; actives 0.85% (n = 310,000); AID 1672;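 active = fluorescence ratio B-score at or below minus 3 SD of library scores, with starting-brightness B-score within 2 SD, cut at about -4.2 in these data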;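 note: channel flux triggered by added potassium and thallium sulfate stimulus; B-score of peak minus minimum fluorescence over baseline after thallium stimulus; more negative B-score means stronger Kir2.1 block with less thallium influx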
Target sequence (P35561 whole entry, looked up): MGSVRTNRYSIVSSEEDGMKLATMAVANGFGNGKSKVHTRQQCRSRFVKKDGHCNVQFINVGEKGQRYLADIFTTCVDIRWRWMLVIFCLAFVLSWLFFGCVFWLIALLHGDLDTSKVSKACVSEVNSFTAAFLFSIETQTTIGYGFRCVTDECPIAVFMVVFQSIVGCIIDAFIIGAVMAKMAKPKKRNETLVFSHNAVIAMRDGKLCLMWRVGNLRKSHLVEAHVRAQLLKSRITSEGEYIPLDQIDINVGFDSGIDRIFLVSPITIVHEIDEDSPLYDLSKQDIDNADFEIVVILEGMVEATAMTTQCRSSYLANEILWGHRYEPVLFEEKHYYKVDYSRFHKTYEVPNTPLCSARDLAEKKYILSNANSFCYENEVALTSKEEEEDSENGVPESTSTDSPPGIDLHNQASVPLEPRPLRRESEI
KCNK9 inh – human KCNK9 channel inhibition; actives 1.2% (n = 310,000); B-score at 10 µM; HEK293 KCNK9, FluxOR thallium flux fluorescence; hits give low values; Q9NPC2; AID 488922;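 active = ratio B-score over 3 SD below the library mean, with starting fluorescence within 5 SD of its mean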;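 note: negative B-score means less thallium flux so channel inhibition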
hERG rescue – shields human hERG channel from block by proarrhythmic agents; Q12809; CHO-hERG, FluxOR thallium flux, dofetilide IC70 present; activation (rescue from dofetilide block), less the hit threshold, % at 10 µM; actives 0.51% (n = 310,000);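 active = activation above the mean of controls blocked by dofetilide plus 5 SD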;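 note: thallium influx through hERG after potassium depolarization seen as dye fluorescence rise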
KCNQ1 block – inhibitors of human KCNQ1 potassium channel | P51787 | CHO-K1 KCNQ1, FluxOR thallium flux fluorescence; hits give high values | B-score at 10 µM | actives 1.3% (n = 310,000) | AID 2642;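 active = compounds whose thallium flux B-score, printed positive for inhibition, exceeds three library SD while starting fluorescence stays within three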;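 note: channel opened by potassium depolarization with thallium stimulus after 20 min compound exposure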
KCNK3 confirm – confirmation of human KCNK3 two-pore domain potassium channel inhibitors; shares compounds with KCNK3 inh; CHO-KCNK3 thallium flux, FluxOR fluorescence; 0% buffer, 100% carvedilol maximal block; ratio percent of control, % at 10 µM; actives 99% (n = 2,400);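 active = ratio percent of control, averaged over triplicates, above buffer control mean plus 5 SD, cut at about 64% in these data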;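 note: ratio is the fluorescence rise from min to max over baseline after thallium stimulus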
KCNK3 uninduced – KCNK3 inhibitor counter-screen hit in non-induced cells; thallium flux ratio (lower = more inhibition) at 10 µM; actives 40% (n = 2,400); non-induced KCNK3 parental cells, FluxOR thallium flux; hits give low values; shares compounds with KCNK3 inh; AID 651747;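 active = thallium flux ratio, averaged over three wells, more than 5 SD below the buffer control mean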;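 note: host cells are CHO cells without KCNK3 induction; ratio is peak minus trough fluorescence over baseline then normalized to buffer controls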
* = called active by the depositor; i = inactive; . = no result shown.

SMILES | KCNQ1 pot | KCNK3 inh | Kir21 inh | KCNK9 inh | hERG rescue | KCNQ1 block | KCNK3 confirm | KCNK3 uninduced
Cc1cccc(CCNC(=O)Cn2ncc3c([nH]c4ccccc43)c2=O)c1 | i | i | -0.05 | i | -5 | i | . | .
c1ccc(CN(Cc2ccco2)C(c2ccncc2)c2nnnn2C2CCCC2)cc1 (stereo not drawn) | i | i | 0.55 | i | -4 | i | . | .
CC1CCCCN1C(=O)c1ccc(C(=O)N2CCCCC2C)cc1 (stereo not drawn) | i | i | -0.28 | i | -6 | i | . | .
O=C(Nc1ccccc1)c1ccc(-c2ccc(Br)cc2)o1 | i | i | 0.03 | i | -5 | i | . | .
CC(C)(C)NC(=O)NC(=O)COC(=O)c1c(F)cccc1Cl | i | i | 1.6 | i | -7 | i | . | .
CCn1c(SCc2cccc(OC)c2)nc2ccccc2c1=O | i | -10* | 1.1 | i | -15 | i | 128* | 0.13*
O=C(COC(=O)c1cc(Br)ccc1O)Nc1cc(S(=O)(=O)N2CCCC2)ccc1Cl | i | -9.5* | 2.3 | -6.6* | -21 | i | 96* | i
O=C(Cn1c(=O)c2c(ncn2Cc2ccccc2)n(Cc2ccccc2)c1=O)N1CCCC1 | i | i | -0.25 | i | -9 | i | . | .
Cc1ccc(NC(=S)N(Cc2ccco2)C(C)c2cccs2)c(Cl)c1 (stereo not drawn) | i | -11* | 0.32 | i | -13 | i | 101* | i
COc1ccccc1C(=O)NCCC(=O)N1CCCC(C(F)(F)F)C1 (stereo not drawn) | i | -9.5* | -0.49 | i | 0 | i | 77* | i
Cc1cc2c(Nc3ccc(C(=O)O)cc3)ncnc2s1 | i | -10* | -1.7 | i | -4 | i | 62* | i
O=C(c1ccccc1F)N1CCOCC1 | i | i | -0.87 | i | -6 | i | . | .
COc1ccc(-c2[nH]ncc2CN(C)C(C)c2cccs2)c(F)c1 (stereo not drawn) | i | -9.5* | -2.2 | i | -4 | i | 101* | i
COc1ccc(-c2ccc(C3C(C#N)=C(N)Oc4n[nH]c(C)c43)o2)cc1 (stereo not drawn) | i | -11* | 1.2 | i | -16 | i | 89* | i
CCOC(=O)c1ccc(-c2c(-c3ccc4c(c3)OCO4)noc2-c2ccsc2)cc1F | i | i | -0.59 | i | -13 | i | . | .
COC(=O)COc1ccc(S(=O)(=O)Nc2ccc3c(c2)OCO3)cc1Cl | i | -9.7* | -1.2 | i | -18 | i | 98* | i
O=C(CN1C(=O)NC2(CCc3ccccc32)C1=O)NCc1ccc(Cl)cc1 (stereo not drawn) | . | i | . | . | . | . | . | .
OC(COc1ccccc1)CN1CCC(Cc2ccccc2)CC1 (stereo not drawn) | i | i | 1.5 | i | -6 | i | . | .
COc1ccc(CCN(Cc2nc(-c3ccccc3)no2)Cc2nc(-c3ccccc3)no2)cc1OC | i | -9.2* | 0.61 | i | -7 | i | 92* | i
O=S(=O)(Nc1cccc(-n2cnnn2)c1)c1ccccc1 | i | i | 1.7 | i | -10 | i | . | .
Fc1cccc(-c2cc3nc(-c4ccccc4)cc(N4CCC5(CC4)OCCO5)n3n2)c1 | i | i | 0.92 | i | -3 | i | . | .
O=C(Nc1nc(-c2cccs2)cs1)c1ccc(Cl)s1 | i | -23* | 0.93 | i | 4 | i | 86* | i
CCN1/C(=C\C(=S)Nc2ccccc2)Sc2ccccc21 | i | -9.8* | 0.14 | i | -14 | i | 110* | i
O=C(NC(=S)NCc1ccccc1Cl)c1cccs1 | . | i | . | . | . | . | . | .
Cc1ccc(S(=O)(=O)Nc2ncnc3sc(C)c(C)c23)cc1 | . | i | . | . | . | . | . | .
SMILES | KCNQ1 pot | KCNK3 inh | Kir21 inh | KCNK9 inh | hERG rescue | KCNQ1 block | KCNK3 confirm | KCNK3 uninduced
COc1cc(/C=C(\C#N)c2nc3ccccc3[nH]2)cc(OC)c1O | i | -16* | -7 | i | -16 | i | 0 | i
O=C(O)c1ccc(S(=O)(=O)N2CCN(c3ccccn3)CC2)cc1 | i | i | -0.01 | i | -7 | i | . | .
S=C(NC1CC1)N1CCN(C(=S)NC2CC2)CC1 | i | i | 1.7 | i | -3 | i | . | .
CCOc1ccc(S(=O)(=O)N2CCCCC2)cc1NC(=O)CN1C(=O)NC(C)(C2CC2)C1=O (stereo not drawn) | . | i | . | . | . | . | . | .
Cc1nnc(SCC(=O)Nc2nsc(-c3ccc(C(C)(C)C)cc3)n2)s1 | i | -9.9* | 0.01 | i | -14 | i | 102* | i
O=C(COc1ccccc1Br)Nc1ccc2c(c1)OCCCO2 | i | i | 1.3 | i | 2 | i | . | .
Cc1ccc2nsnc2c1NC(=O)c1cncc(Br)c1 | i | i | -1.2 | i | -5 | i | . | .
O=C(NCc1ccccc1)c1ccc(CS(=O)(=O)c2ccccc2)o1 | i | i | 0.15 | i | -13 | i | . | .
Cc1csc2ncnc(N3CCN(C(=O)Nc4ccc(OC(F)(F)F)cc4)CC3)c12 | i | -9.7* | 0.81 | i | -20 | i | 109* | 0.16*
Cc1cc(NC(=O)c2ccc(Cl)cc2)ccc1NC(=O)c1ccccc1Cl | i | i | 1.8 | i | -2 | i | . | .
O=S(=O)(c1ccc2ccccc2c1)N1CCc2ccccc21 | i | i | 1.1 | i | -5 | i | . | .
CCCCCCCC1c2c(c(C)c(C)oc2=O)Oc2c(C)c(C)oc(=O)c21 | . | i | . | . | . | . | . | .
CC(C)(C)OC(=O)NCCCCCc1nnc(SCC(=O)Nc2cccc(Cl)c2)o1 | i | -9.2* | -1.3 | i | -17 | i | 117* | 0.15*
CC(=O)c1cccc(N(CC(=O)Nc2ccc(S(=O)(=O)N3CCCC3)cc2)S(C)(=O)=O)c1 | i | -9.5* | -0.07 | i | -6 | i | 0 | i
CC1=CC2=NC(=O)/C(=C/c3coc4ccc(Cl)cc4c3=O)C(=N)N2O1 | i | -9.2* | -11 | i | -13 | 10* | 134* | 0.087*
CN(C)CCCN=Cc1c(O)n(Cc2ccccc2)c(=O)c2ccccc12 | i | -11* | -3.1 | -7.2* | -11 | i | 98* | i
CCN(C(=O)CSc1nc2ccccc2c(=O)n1Cc1ccc(C)cc1)C1CCS(=O)(=O)C1 (stereo not drawn) | i | -9.5* | -0.61 | i | -12 | i | 97* | i
COc1cc(O)c2c(=O)c(-c3ccc(O[C@@H]4O[C@H](CO)[C@@H](O)[C@H](O)[C@H]4O)cc3)coc2c1 | i | i | 0.05 | i | -1 | i | . | .

Source: PubChem (Johns Hopkins Ion Channel Center)
